The values below come from ChEMBL document CHEMBL1149191, “Novel pyridazino[4,3-b]indoles with dual inhibitory activity against Mycobacterium tuberculosis and monoamine oxidase” (J Med Chem, 2004).

The target of assay [1] is T1, Amine oxidase [flavin-containing] A (Rattus norvegicus, UniProt P21396).
T1 sequence (P21396 whole entry): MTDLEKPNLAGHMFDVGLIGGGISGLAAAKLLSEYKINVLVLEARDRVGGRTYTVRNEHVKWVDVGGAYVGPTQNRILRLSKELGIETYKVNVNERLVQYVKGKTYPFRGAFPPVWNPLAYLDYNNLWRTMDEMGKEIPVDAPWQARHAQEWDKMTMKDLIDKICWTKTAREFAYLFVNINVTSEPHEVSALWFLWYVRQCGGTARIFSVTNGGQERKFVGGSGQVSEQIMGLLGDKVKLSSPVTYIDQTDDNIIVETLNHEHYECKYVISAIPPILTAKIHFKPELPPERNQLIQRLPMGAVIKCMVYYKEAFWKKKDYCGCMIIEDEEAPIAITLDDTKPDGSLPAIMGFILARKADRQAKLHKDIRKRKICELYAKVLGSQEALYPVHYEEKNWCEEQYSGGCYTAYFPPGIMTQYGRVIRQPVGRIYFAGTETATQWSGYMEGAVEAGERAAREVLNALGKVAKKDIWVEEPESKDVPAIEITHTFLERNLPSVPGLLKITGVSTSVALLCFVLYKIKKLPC
In words: Inhibitory activity of compound against Monoamine oxidase A isolated from rat liver mitochondria using [14C]5-HT creatinine sulfate; NI denotes no inhibition at 1000 uM. Put shortly:
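Rat liver mitochondria from differential centrifugation, in 50 mM phosphate buffer pH 7.4. Preincubated with inhibitor (10⁻⁸–10⁻³ or 10⁻⁴ M) for 60 min at 37 °C. MAO-A activity measured radiometrically as ¹⁴C-aldehyde formed from 0.1 mM [¹⁴C]-5-hydroxytryptamine creatinine sulfate; IC50 reported.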

Assay [2] deals with T2, Amine oxidase [flavin-containing] B (Rattus norvegicus, UniProt P19643).
T2 sequence (P19643 whole entry): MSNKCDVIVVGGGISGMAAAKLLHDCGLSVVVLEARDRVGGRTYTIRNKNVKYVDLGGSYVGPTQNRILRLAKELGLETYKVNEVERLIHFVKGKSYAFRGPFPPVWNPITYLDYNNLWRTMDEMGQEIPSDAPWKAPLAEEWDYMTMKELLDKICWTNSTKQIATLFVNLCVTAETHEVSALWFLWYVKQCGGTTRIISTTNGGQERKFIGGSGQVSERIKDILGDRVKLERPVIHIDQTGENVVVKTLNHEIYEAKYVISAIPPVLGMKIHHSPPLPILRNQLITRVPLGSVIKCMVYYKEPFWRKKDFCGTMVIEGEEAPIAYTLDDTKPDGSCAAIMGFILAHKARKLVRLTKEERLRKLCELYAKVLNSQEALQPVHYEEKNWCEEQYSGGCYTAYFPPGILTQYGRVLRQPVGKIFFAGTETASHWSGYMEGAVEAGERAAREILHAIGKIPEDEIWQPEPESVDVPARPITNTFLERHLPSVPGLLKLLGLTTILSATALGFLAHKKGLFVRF
In words: Inhibition of Monoamine oxidase B from rat liver mitochondria. Put shortly:
(§1)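 Rat liver mitochondria from differential centrifugation, in 50 mM phosphate buffer pH 7.4. Preincubated with inhibitor (10⁻⁸–10⁻³ or 10⁻⁴ M) for 60 min at 37 °C. MAO-B activity measured radiometrically as ¹⁴C-aldehyde formed from 10 μM [¹⁴C]-phenylethylamine; IC50 reported.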

In assay [3] the test system is Mycobacterium tuberculosis. In words: In vitro inhibition of Mycobacterium tuberculosis H37Rv, determined at 0.2 ug/mL. Type of assay: functional. Put shortly: (§2)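 M. tuberculosis H37Rv (Pasteur) grown twice for 1 week each in Dubos broth at 37 °C, washed, then filtered to remove clumps. 25 × 10⁴ CFU per well in RPMI 1640 with 5 mM HEPES, 2 mM L-glutamine and 2% FBS. Compound added from DMSO stock; 5,6-[³H]-uracil added at 24 h, then 18 h at 37 °C.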

Assay [4] deals with Mycobacterium tuberculosis. In words: In vitro inhibition of Mycobacterium tuberculosis H37Rv, determined at 2 ug/mL. Type of assay: functional. Put shortly:
as §2

Assay [5] concerns Mycobacterium tuberculosis. Nature of the assay: In vitro inhibition of Mycobacterium tuberculosis H37Rv, determined at 20 ug/mL. Type of assay: functional. Put shortly:
as §2

Assay [6] deals with T2, Amine oxidase [flavin-containing] B. In words: Inhibitory activity against Monoamine oxidase B isolated from rat liver mitochondria using [14C]phenylethylamine; NI denotes no inhibition at 1000 uM. Put shortly:
as §1

As to `CCn1c2ccccc2c2nnc(N)c(-c3ccccc3)c21`, the IC50 entry was “No inhibition” in assay [1] and 72 µM in assay [2]. For the same molecule, the inhibition at 0.2 µg/mL in assay [3] was 0%. Also, the inhibition at 2 µg/mL in assay [4] was determined as 0%. The same molecule displayed an inhibition at 20 µg/mL in assay [5] of 40.3%.

`Nc1[nH]nc2c3ccccc3nc-2c1-c1ccc(F)cc1`: the IC50 entry in assay [1] and in assay [6] was “No inhibition” throughout. In addition, 0.2 µg/mL produced 0% inhibition in assay [3]. 2 µg/mL produced 0% inhibition in assay [4]. The inhibition at 20 µg/mL in assay [5] was 35.1%.

For `Cn1c2ccccc2c2nnc(N)c(-c3ccccc3F)c21`, the IC50 entry was “No inhibition” in assay [1] and 41.6 µM in assay [2]. Besides, in assay [3], the inhibition at 0.2 µg/mL is 0%. Besides, the inhibition at 2 µg/mL in assay [4] amounted to 0%. For the same molecule, 20 µg/mL produced 45.3% inhibition in assay [5].

For `CCn1c2ccccc2c2nnc(N)c(-c3ccc(C)cc3)c21`, the IC50 entry is “No inhibition” in assay [1] and 11 µM in assay [2]. The same molecule had an inhibition at 0.2 µg/mL in assay [3] of 0%. The same molecule registered an inhibition at 2 µg/mL in assay [4] of 0%. The inhibition at 20 µg/mL in assay [5] worked out at 30.1%.

On to `Nc1nnc2c([nH]c3ccccc32)c1-c1ccccc1`, for which the IC50 entry in assay [1] and in assay [6] was “No inhibition” in each case. In assay [3], this molecule gave an inhibition at 0.2 µg/mL of 2.3%. Further, testing at 2 µg/mL in assay [4] gave an inhibition of 25.5%. This molecule also showed an inhibition at 20 µg/mL in assay [5] of 28.5%.

By IC50 is commonly meant the point on the concentration scale where inhibition reaches its midpoint. By inhibition is commonly meant the share of the control response that was lost under treatment.
